The text below walks through data of paper PMC12644240 (International Journal of Nanomedicine, 2025).

For data set [1] the following is noted: cited from earlier work; for Dissolution after one minute, coarse suspension / Dissolution after one minute, nanosuspension: 1 min; for Dissolution after one minute, nanosuspension: nanosuspension with Tween 80 as stabilizer.
The next data set has as its system embryonic models. To be noted: cited from earlier work.
Data set [2] is described as follows: Dissolution study in PBS pH 7.4 under sink conditions. Format: physicochemical. To be noted: PBS pH 7.4, 37 °C. In short, it runs like this:
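Nanosuspension, coarse suspension or raw powder (1 mg drug each, liquid doses confirmed by HPLC) was added to 100 mL PBS pH 7.4 at 37 °C with magnetic stirring under sink conditions. Samples taken at 1–30 min and 1–8 h were replaced with fresh medium and centrifuged at 15000 rpm for 20 min. Supernatant was assayed by HPLC at 306 nm. At least triplicate, mean ± SD.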

In the next data set the test system is human CRBN. The following applies: cited from earlier work.
The next data set has as its system SALL4 and Aiolos. To be noted: cited from earlier work.
Another data set can be described thus: Aqueous solubility study. Format: physicochemical. To be noted: bidistilled water, 37 °C, 72 h stirring, n = 3. The procedure, abridged: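 Excess drug (raw powder), coarse suspension or nanosuspension stirred in bidistilled water at 37 °C for 72 h. Samples were centrifuged twice at 15,000 rpm for 30 min, and the clear supernatant was diluted. Drug was quantified by HPLC (C18 column; water:ACN:acetic acid […]; 0.7 mL/min; 306 nm) against a linear calibration curve. n = 3, mean ± SD.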

The conditions of data set [3]: cited from earlier work.

The structures appear in SMILES notation.

On to `CCC(C)n1ncn(-c2ccc(N3CCN(c4ccc(OCC5COC(Cn6cncn6)(c6ccc(Cl)cc6Cl)O5)cc4)CC3)cc2)c1=O` (stereo not shown) [itraconazole], for which, in data set [1], the “Dissolution after one minute, coarse suspension” value is given as “approximately 20%”; the “Dissolution after 30 minutes, coarse suspension” value is 40–50%; the “Dissolution after one minute, nanosuspension” value was “almost complete dissolution”.

For `Nc1cccc2c1C(=S)N(C1CCC(=O)NC1=O)C2=O` (stereo not shown) [MTPOM, 3-monothiopomalidomide], the Risk of teratogenicity entry in the data set on embryonic models is “significantly attenuated risk of teratogenicity”. Also, the “Drug dissolved at first time point (1 minute)” value in data set [2] (1 min) was “approximately 22%”. Moreover, the “Drug dissolved at end of test (8 hours)” value in data set [2] (8 h) was found to be 44%. Besides, in the data set on human CRBN, the “Binding to human CRBN” value is “binds to human CRBN”. Moreover, the “Degradation of neosubstrates SALL4 and Aiolos” value in the data set with SALL4 and Aiolos was “without triggering the subsequent degradation”. This compound registered an Aqueous solubility in the data set “Aqueous solubility study” of 4.8 ± 0.2 µg/mL.

As to `CC[C@@H]([C@H](C)O)n1ncn(-c2ccc(N3CCN(c4ccc(OC[C@@H]5CO[C@@](Cn6cncn6)(c6ccc(F)cc6F)C5)cc4)CC3)cc2)c1=O` [posaconazole], the “Average diameter when nanosized via media milling” value in data set [3] is reported as 185 nm.

As to `COc1ccc2c(c1)c(CC(=O)O)c(C)n2C(=O)c1ccc(Cl)cc1` [indomethacin], in data set [1], the “Dissolution after one minute, coarse suspension” value is “approximately 20%”; the “Dissolution after 30 minutes, coarse suspension” value is 40–50%; the “Dissolution after one minute, nanosuspension” value is given as “almost complete dissolution”.
